Among the data in ChEMBL document CHEMBL3351576, “Five new quassinoids and cytotoxic constituents from the roots of Eurycoma longifolia” (Bioorg Med Chem Lett, 2014) are viability and IC50 values, retold here.

The test system of assay [1] is A549. Description: Cytotoxicity against human A549 cells assessed as cell viability at 100 uM by SRB assay. Format: functional. The conditions noted are these: read-out: Activity. Summed up: (§1)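 Modified sulforhodamine B (SRB) protein-stain assay. Each human cancer line was exposed to 1, 10 and 100 µM of each isolated root constituent. The read-out is relative cell viability (%), reported as mean ± error.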

For assay [2], the system named is A549. Description: Cytotoxicity against human A549 cells assessed as cell viability at 10 uM by SRB assay. Format: functional. The conditions noted are these: read-out: Activity. In short, it runs like this: as §1
Assay [3] concerns HeLa. Description: Cytotoxicity against human HeLa cells assessed as cell viability at 1 uM by SRB assay. The format is functional. The conditions noted are these: read-out: Activity. In short, it runs like this:
as §1

For assay [4], the system named is A549. Nature of the assay: Cytotoxicity against human A549 cells assessed as cell viability at 1 uM by SRB assay. The format is functional. The conditions noted are these: read-out: Activity. Summed up:
as §1

In assay [5] the test system is HeLa. Description: Cytotoxicity against human HeLa cells assessed as cell viability at 100 uM by SRB assay. Format: functional. Particulars: read-out: Activity. Summed up: as §1
The test system of assay [6] is HeLa. Nature of the assay: Cytotoxicity against human HeLa cells assessed as cell viability at 10 uM by SRB assay. Format: functional. Particulars: read-out: Activity. In short, it runs like this:
as §1

Assay [7] deals with HeLa. Nature of the assay: Cytotoxicity against human HeLa cells by SRB assay. The format is functional, cell-based.

On to `C[C@H]1[C@H]2OC(=O)[C@@H]1[C@]1(C)C(=O)C=C3[C@@](C)(O)C[C@H](O)[C@@H](O)[C@]3(C)C1[C@H]2O` (some centres not stated), for which the viability at 100 µM was determined as 101% in the assay with A549 [1] and 102% in the assay on HeLa [5]. In addition, the viability at 10 µM with A549 [2] and with HeLa [6] was 102% throughout. The viability at 1 µM in the assay on HeLa [3] amounted to 101%; with A549 [4] it was 96.6%.

Turning to `C=C1[C@@H](O)[C@@]2(O)OC[C@]34[C@H]2[C@@]2(C)[C@H](O)C(=O)C=C(C)[C@@H]2C[C@H]3OC(=O)[C@H](O)[C@@]14O` [EURYCOMANONE], the viability at 100 µM in the assay on A549 [1] was determined as 87.2%; in the assay on HeLa [5], 47%. Further, the viability at 10 µM in the assay with A549 [2] is 101%; in the assay on HeLa [6], 97.5%. Further, the viability at 1 µM in the assay on HeLa [3] stood at 101%; in the assay with A549 [4], 96.8%.

Regarding `CC1=CC(=O)O[C@H]1[C@@]1(C)C[C@H]2OC(=O)[C@H](O)[C@@]3(O)[C@@H](C)C(=O)C(O)=C1[C@@]23CO`, the viability at 100 µM in the assay on A549 [1] is 103%; with HeLa [5], 106%. In addition, the viability at 10 µM with A549 [2] came out at 104%; in the assay with HeLa [6], 103%. Also, the viability at 1 µM in the assay on HeLa [3] and in the assay on A549 [4] was 102% each time.

With `CC1=CC(=O)[C@@H](O)[C@@]2(C)[C@H]1CC(=O)[C@@]1(C)[C@H]3C(=O)O[C@H]([C@@H]3C)[C@H](O)[C@@H]12` [EURYCOMALACTONE], the figures for the viability at 100 µM in the assay with A549 [1] and with HeLa [5] were 41.5% and 44.5%, respectively. Besides, the viability at 10 µM in the assay with A549 [2] was determined as 71.5%; with HeLa [6], 77.7%. Also, the viability at 1 µM was found to be 105% in the assay with HeLa [3] and 101% in the assay on A549 [4].

For `CC1=CC(=O)[C@@H](O)[C@]2(C)[C@H]3[C@]4(O)OC[C@@]35[C@@H](C[C@@H]12)OC(=O)[C@H](O)[C@@]5(O)[C@H](C)[C@H]4O` [PASAKBUMIN C], the values for the viability at 100 µM in the assay with A549 [1] and in the assay on HeLa [5] were 99.8% and 101%, respectively. Besides, the viability at 10 µM with A549 [2] is 101%; in the assay on HeLa [6], 102%. Also, the results for the viability at 1 µM in the assay with HeLa [3] and with A549 [4] were 99.8% and 99.2%, respectively.

In the case of `COc1cccc2c1C(=O)c1c(O)c3c(c(O)c1C2=O)C[C@@](O)(C(=O)CO)C[C@@H]3O[C@H]1C[C@H](N)[C@@H](O)[C@H](C)O1` [EPIRUBICIN], the viability at 10 µM amounted to 0.61% with A549 [2] and 24.3% in the assay with HeLa [6].

As to `CC1=CC(=O)O[C@H]1[C@@]1(C)C[C@H]2OC(=O)[C@H](O)[C@@]3(O)[C@H](C)C(=O)C(O)=C1[C@@]23CO`, the results for the viability at 100 µM in the assay with A549 [1] and with HeLa [5] were 104% and 106%, respectively. For the same compound, the viability at 10 µM in the assay with A549 [2] and in the assay with HeLa [6] was 104% in each case. The viability at 1 µM in the assay with HeLa [3] is 102%; with A549 [4], 101%.

For the compound `C=C1C[C@H](O)[C@@H](O)[C@]2(C)[C@H]3[C@@H](O)[C@H](O)[C@H](C)[C@@H]4C(=O)O[C@H]([C@H](O)[C@@H]12)[C@]34C`, the viability at 100 µM in the assay with A549 [1] came to 101%; in the assay on HeLa [5] it was 98.7%. Also, the viability at 10 µM with A549 [2] and in the assay with HeLa [6] was 101% each time. The viability at 1 µM with HeLa [3] worked out at 99.7%; in the assay on A549 [4], 96.8%.

Take `CC1=CC(=O)[C@@H](O)[C@@]2(C)[C@H]1[C@@H](O)[C@H]1OC(=O)C3[C@@H](C)[C@H](O)[C@H](O)[C@H]2[C@]31C` (some centres not stated) [LONGILACTONE]: the viability at 100 µM with A549 [1] came out at 66.1%; with HeLa [5], 66.9%. Also, the viability at 10 µM in the assay with A549 [2] amounted to 99.8%; in the assay on HeLa [6], 102%. Also, the values for the viability at 1 µM in the assay with HeLa [3] and with A549 [4] were 101% and 99.7%, respectively.

With `CC1=CC(=O)[C@@H](O)[C@]2(C)[C@H]3[C@@H](O)[C@H](O)[C@H](C)[C@]4(O)[C@@H](O)C(=O)O[C@H](C[C@@H]12)[C@]34C`, the viability at 100 µM turned out to be 43.3% in the assay with A549 [1] and 21% in the assay on HeLa [5]. In addition, in the assay on HeLa [7], the half-maximal inhibitory concentration (IC50) came out at 48.2 µM. In addition, the viability at 10 µM worked out at 86.4% in the assay with A549 [2] and 71.6% in the assay with HeLa [6]. The viability at 1 µM with HeLa [3] was found to be 101%; in the assay on A549 [4], 99.5%.

On to `CC1=CC(=O)O[C@H]1[C@@]1(C)C[C@H]2OC(=O)[C@H](O)[C@@]3(O)[C@@H](C)[C@@H](O)[C@H](O)[C@H]1[C@@]23C`, for which the viability at 100 µM stood at 100% in the assay with A549 [1] and 103% with HeLa [5]. Moreover, the viability at 10 µM in the assay with A549 [2] worked out at 102%; in the assay on HeLa [6], 104%. For the same compound, the viability at 1 µM in the assay with HeLa [3] is 104%; in the assay on A549 [4], 102%.

Regarding `CC1=CC(=O)[C@@H](O)[C@]2(C)[C@H]3[C@]4(O)OC[C@@]35[C@@H](C[C@@H]12)OC(=O)[C@H](O)[C@@]5(O)[C@]1(CO1)[C@H]4O`, the viability at 100 µM in the assay with A549 [1] worked out at 99.1%; in the assay on HeLa [5], 61.7%. The viability at 10 µM in the assay on A549 [2] was found to be 102%; in the assay with HeLa [6], 101%. Also, the viability at 1 µM with HeLa [3] is 101%; with A549 [4], 96.2%.

In the case of `CC1=CC(=O)[C@@H](O)[C@]2(C)[C@H]3[C@@H](O)[C@H](O)[C@H](C)[C@]4(O)[C@@H](O)C(=O)O[C@H](C[C@@]12O)[C@]34C`, the values for the viability at 100 µM with A549 [1] and in the assay with HeLa [5] were 99.3% and 100%, respectively. Moreover, the viability at 10 µM in the assay with A549 [2] was determined as 101%; in the assay on HeLa [6] it was 103%. Besides, the viability at 1 µM with HeLa [3] turned out to be 101%; in the assay on A549 [4] it was 99.8%.

Consider `C=C1C(=O)C(O)=C2[C@@](C)([C@@H]3OC(=O)C=C3C)C[C@H]3OC(=O)[C@H](O)[C@]1(O)[C@@]23CO`, for which the viability at 100 µM in the assay with A549 [1] worked out at 100%; with HeLa [5], 101%. In addition, the viability at 10 µM in the assay on A549 [2] was found to be 102%; in the assay on HeLa [6], 104%. Moreover, the viability at 1 µM in the assay with HeLa [3] stood at 102%; in the assay with A549 [4], 100%.

In the case of `CC1=C2C[C@H]3OC(=O)[C@H](O)[C@@]4(O)[C@@H](C)[C@]5(O)C(=O)OC[C@]34C5[C@@]2(C)[C@H](O)[C@@H](O)C1` (some centres not stated), the viability at 100 µM in the assay on A549 [1] and in the assay with HeLa [5] was 103% throughout. For the same compound, the viability at 10 µM with A549 [2] was found to be 103%; in the assay on HeLa [6], 105%. Also, the viability at 1 µM turned out to be 106% in the assay on HeLa [3] and 103% in the assay with A549 [4].
